pIC50: −log10 of the molar value. “And” between values parts separate entries of the source, which are not always exact repeats. Identical values can stand only once. “Also recorded” adds a separate entry of the source.
How the values were obtained:
[1] = target: T1, α1A-AR (Homo sapiens, UniProt P35348); assay: Western blot analysis of α1A-AR level in α1A-AR stably transfected HEK293 cells; format: cell-based; conditions: for DC50: read-out: DC50 (concentration required for 50% protein degradation) of α1A-AR, α1A-AR stably transfected HEK293 cells, 12 h, Western blot; for effect on α1A-AR level (Western blot, in words): α1A-AR HEK293 cells, indicated concentrations 12 h, 3 μmol/L for indicated time
T1 sequence (P35348 1-466): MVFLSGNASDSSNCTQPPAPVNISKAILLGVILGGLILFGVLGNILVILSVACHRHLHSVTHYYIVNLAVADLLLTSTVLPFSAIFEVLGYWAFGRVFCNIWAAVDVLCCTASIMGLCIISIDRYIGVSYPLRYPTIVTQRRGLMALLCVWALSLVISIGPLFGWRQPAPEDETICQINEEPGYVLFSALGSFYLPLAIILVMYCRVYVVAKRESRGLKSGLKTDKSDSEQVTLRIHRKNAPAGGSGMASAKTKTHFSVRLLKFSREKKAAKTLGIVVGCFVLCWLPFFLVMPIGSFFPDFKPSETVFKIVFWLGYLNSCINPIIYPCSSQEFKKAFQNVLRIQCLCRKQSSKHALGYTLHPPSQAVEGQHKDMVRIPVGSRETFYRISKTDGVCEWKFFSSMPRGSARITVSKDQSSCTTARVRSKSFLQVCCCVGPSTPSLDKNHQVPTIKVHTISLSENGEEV

[2] = system: PC-3 cells; assay: CCK-8 antiproliferation assay on PC-3 cells; format: cell-based; conditions: for antiproliferation activity on PC-3 cells (in words): 1–100 μmol/L, 48 h; for pIC50: Homo sapiens, PC-3, 48 h, read-out: antiproliferative activity IC50
Method in brief: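 PC-3 cells in RPMI-1640 with 10% FBS, 37 °C, 5% CO2. Seeded at 5000 cells/well, left 24 h, then exposed to test compound for 48 h; controls received DMSO only. CCK-8 reagent (WST-8/PMS) was added for 1 h at 37 °C and absorbance read at 450 nm. Viability was calculated against untreated-cell and cell-free blank wells.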

[3] = target: T2, α1B-AR (Homo sapiens, UniProt P35368); assay: Western blot analysis of α1B-AR level in stably transfected HEK293 cells; format: cell-based; conditions: 12 h
T2 sequence (P35368 1-520): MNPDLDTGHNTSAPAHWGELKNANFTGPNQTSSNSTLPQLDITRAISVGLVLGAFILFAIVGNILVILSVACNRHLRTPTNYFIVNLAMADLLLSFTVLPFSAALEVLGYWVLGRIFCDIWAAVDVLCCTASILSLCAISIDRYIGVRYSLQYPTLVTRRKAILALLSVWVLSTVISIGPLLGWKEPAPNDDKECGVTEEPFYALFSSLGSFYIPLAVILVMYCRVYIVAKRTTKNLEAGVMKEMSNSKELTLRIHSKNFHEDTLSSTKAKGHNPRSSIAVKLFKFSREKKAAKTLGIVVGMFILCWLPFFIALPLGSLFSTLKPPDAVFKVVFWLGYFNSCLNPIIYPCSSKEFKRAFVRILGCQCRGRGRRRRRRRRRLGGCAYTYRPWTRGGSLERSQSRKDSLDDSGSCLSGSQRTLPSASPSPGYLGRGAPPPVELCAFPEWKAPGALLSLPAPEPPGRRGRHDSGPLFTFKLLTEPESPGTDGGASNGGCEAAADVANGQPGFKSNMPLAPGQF

[4] = target: T3, α1D-AR (Homo sapiens, UniProt P25100); assay: Western blot analysis of α1D-AR level in stably transfected HEK293 cells; format: cell-based; conditions: 12 h
T3 sequence (P25100 1-572): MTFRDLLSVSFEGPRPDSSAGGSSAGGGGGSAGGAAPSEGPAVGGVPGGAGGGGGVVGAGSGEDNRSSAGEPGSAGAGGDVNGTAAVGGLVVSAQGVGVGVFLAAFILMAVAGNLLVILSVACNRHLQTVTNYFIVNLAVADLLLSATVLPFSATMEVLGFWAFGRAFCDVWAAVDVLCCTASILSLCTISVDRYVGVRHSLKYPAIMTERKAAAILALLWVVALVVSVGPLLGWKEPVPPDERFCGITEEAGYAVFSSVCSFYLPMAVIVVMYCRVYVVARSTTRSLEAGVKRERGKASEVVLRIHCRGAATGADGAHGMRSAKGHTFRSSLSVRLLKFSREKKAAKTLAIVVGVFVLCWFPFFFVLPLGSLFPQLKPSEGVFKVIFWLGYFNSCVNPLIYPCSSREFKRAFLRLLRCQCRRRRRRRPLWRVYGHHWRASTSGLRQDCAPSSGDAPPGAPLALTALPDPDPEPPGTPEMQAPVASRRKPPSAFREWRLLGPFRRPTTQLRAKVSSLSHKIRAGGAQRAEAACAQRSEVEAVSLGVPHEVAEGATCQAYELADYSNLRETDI

[5] = system: PC-3 derived prostate cancer xenografts; assay: PC-3 tumor xenograft model in nude mice; format: in vivo; conditions: 50 mg/kg daily intraperitoneal, two weeks
Method in brief: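 Four-week-old nude mice were given PC-3 cells subcutaneously (10⁶ cells/mouse). At 400 mm³ tumour volume they were split into two groups (n = 5). Each group received test compound or vehicle (10% DMSO + 10% PEG400 + 80% saline) i.p. daily for two weeks. Caliper tumour volume and body weight were taken every 2–3 days. Tumours were harvested 12 h after the last dose.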

Structure (SMILES)	DC50 [1]	antiproliferation activity on PC-3 cells (in words) [2]	effect on α1A-AR level (Western blot, in words) [1]	pIC50 [2]	further results
COc1cc2nc(N3CCN(C(=O)c4cn(CCOCC(=O)Nc5cccc6c5C(=O)N(C5CCC(=O)NC5=O)C6=O)nn4)CC3)nc(N)c2cc1OC (centres unmarked) [Compound 9a, 2-(2-(4-(4-(4-Amino-6,7-dimethoxyquinazolin-2-yl)piperazine-1-carbonyl)-1H-1,2,3-triazol-1-yl)ethoxy)-N-(2-(2,6-dioxopiperidin-3-yl)-1,3-dioxoisoindolin-4-yl)acetamide]	~4.32 µM	concentration-dependent antiproliferation activities			
COc1cc2nc(N3CCN(C(=O)c4cn(CCOCCOCC(=O)Nc5cccc6c5C(=O)N(C5CCC(=O)NC5=O)C6=O)nn4)CC3)nc(N)c2cc1OC (centres unmarked) [Compound 9b, 2-(2-(2-(4-(4-(4-Amino-6,7-dimethoxyquinazolin-2-yl)piperazine-1-carbonyl)-1H-1,2,3-triazol-1-yl)ethoxy)ethoxy)-N-(2-(2,6-dioxopiperidin-3-yl)-1,3-dioxoisoindolin-4-yl)acetamide]		much less influence	did not show too much effect		
COc1cc2nc(N3CCN(C(=O)c4cn(CCOCCOCCOCC(=O)Nc5cccc6c5C(=O)N(C5CCC(=O)NC5=O)C6=O)nn4)CC3)nc(N)c2cc1OC (centres unmarked) [Compound 9c, 2-(2-(2-(2-(4-(4-(4-Amino-6,7-dimethoxyquinazolin-2-yl)piperazine-1-carbonyl)-1H-1,2,3-triazol-1-yl)ethoxy)ethoxy)ethoxy)-N-(2-(2,6-dioxopiperidin-3-yl)-1,3-dioxoisoindolin-4-yl)acetamide]	~2.86 µM and 2.86 µM	concentration-dependent antiproliferation activities		5.21	Dmax ([1]; HEK293, read-out: maximal level of degradation (Dmax) of α1A-AR): 94%; time for α1A-AR level to recover to basal level after washout ([1]; after 12 h pretreatment with 10 μmol/L, cells washed thoroughly): approximately 24 h; α1A-AR degradation after bortezomib pretreatment (in words) ([1]; pretreatment of cells using bortezomib for more than 7 h): could no longer trigger the degradation; degradation activity for α1B-AR (in words) [3]: no degradation activity; influence on α1D-AR level (in words) [4]: slight influence; average tumor size and mass vs vehicle-treated group (in words) [5]: noticeably decreased; body weight (in words) ([5]; nude mice): without noticeable loss of body weight; effect on tumor growth (in words) ([5]; nude mice with PC-3 xenografts): significant antitumor effect; also recorded: significant suppression of tumor growth
COc1cc2nc(N3CCN(C(=O)c4cn(CCOCCOCCOCC(=O)Nc5cccc6c5C(=O)N(C5CCC(=O)N(C)C5=O)C6=O)nn4)CC3)nc(N)c2cc1OC (centres unmarked) [Compound 11, 2-(2-(2-(2-(4-(4-(4-Amino-6,7-dimethoxyquinazolin-2-yl)piperazine-1-carbonyl)-1H-1,2,3-triazol-1-yl)ethoxy)ethoxy)ethoxy)-N-(2-(1-methyl-2,6-dioxopiperidin-3-yl)-1,3-dioxoisoindolin4-yl)acetamide]			incapable of inducing α1A-AR degradation		
COc1cc2nc(N3CCN(C(=O)c4ccco4)CC3)nc(N)c2cc1OC [Prazosin, prazosin, reference compound]				4.93	

From article PMC7563999 (Acta Pharmaceutica Sinica. B, 2020)
